In article PMC2824925 (Clinical pharmacology and therapeutics, 2009):
“Also recorded” adds a separate entry of the source. *1 amine or outer side, *2 acyl side, *3 side chain or, on linkers, in order; H or OH if unused. Where a SMILES comes first, the peptide text is derived from it. Bridges are numbered along the chain shown (N, C = ends). [ ]: non-standard residue; d: D form. The star is where a group is joined. hTyr(3S-OH,4S-OH,3'-OSO3H) = N[C@H](C(=O)O)[C@H](O)[C@@H](O)c1ccc(O)c(OS(=O)(=O)O)c1; Orn(4R-OH,5R-OH) = O=C([C@H](C[C@@H](O)[C@@H](O)N[*:3])N[*:1])[*:2]; Pro(3S-OH,4S-Me) = C[C@H]1CN[C@H](C(=O)O)[C@H]1O; X1 = CCCCCOc1ccc(-c2cc(-c3ccc(C(=O)*)cc3)no2)cc1; Gln(3R-OH) = NC(=O)C[C@@H](O)[C@H](N)C(=O)O; Hyp = O=C(O)[C@@H]1C[C@@H](O)CN1

Columns and labels:
[1] = Plasma pharmacokinetics of repeat-dose intravenous micafungin in young infants; assay type: in vivo, human; conditions: for AUC(0-t): log-linear method; for Vd: Vdss/wt
Summary of the method: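 Infants aged >48 h to day of life 120 with suspected candidaemia or invasive candidiasis got test compound by 1-h IV infusion every 24 h. Blood samples (50–100 μl; ≤500 μl total, away from infusion site) were taken around the day-4 dose: pre-dose, end of infusion, and 2–4, 8–12 and 20–24 h. Plasma was measured by LC-MS/MS (LLOQ 0.05 μg/ml). Analysis was non-compartmental: CLss = dose/AUC0–24, AUC by log-linear method, observed Tmax.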

[2] = Safety and tolerability of repeat-dose micafungin in young infants; assay type: in vivo, human
Summary of the method: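 Multicentre open-label study: 7 mg/kg/day (≥1,000 g) or 10 mg/kg/day (<1,000 g) by 1-h IV infusion every 24 h for 4–5 days. Safety set: infants given ≥1 dose. Physical exams, haematology, serum chemistry and vital signs were taken at screening (≤72 h pre-dose) and until 72 h after the last dose. Investigators graded AEs for severity and drug relationship; treatment-emergent AEs counted through 72 h post-dose.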

[3] = infants weighing > 1,000 g, single dose 0.75, 1.5 or 3.0 mg/kg; cited from earlier work
[4] = adults, cited from earlier work
[5] = febrile neutropenic pediatric patients, Phase I; cited from earlier work
[6] = overall (7 and 10 mg/kg/day groups), day 4, n=12

For `CCCCCOc1ccc(-c2cc(-c3ccc(C(=O)N[C@H]4C[C@@H](O)[C@@H](O)NC(=O)[C@@H]5[C@@H](O)[C@@H](C)CN5C(=O)[C@H]([C@H](O)CC(N)=O)NC(=O)[C@H]([C@H](O)[C@@H](O)c5ccc(O)c(OS(=O)(=O)O)c5)NC(=O)[C@@H]5C[C@@H](O)CN5C(=O)[C@H]([C@@H](C)O)NC4=O)cc3)no2)cc1` [micafungin] (X1-[Orn(4R-OH,5R-OH)]T[Hyp][hTyr(3S-OH,4S-OH,3'-OSO3H)][Gln(3R-OH)][Pro(3S-OH,4S-Me)]; lactam 1-C), the “Median total body clearance adjusted for weight, lower in infants ≥ 1,000 g than in infants < 1,000 g” value ([1]; 7 mg/kg/day (≥ 1,000 g) vs 10 mg/kg/day (< 1,000 g)) was 21%, the “AUC0–24 of a single infant (highest observed)” value ([1]; 7 mg/kg/day group, subject 4, weight 4.5 kg, single infant) was 643.2 µg·h/mL and the “CLss/wt, median (range)” value ([1]; 7 mg/kg/day, IV, day 4, infants ≥ 1,000 g, n=6) was 0.4 (0.2–0.6) ml/min/kg. The “Tmax, median (range)” value ([1]; 10 mg/kg/day, 1-h IV infusion, day 4, infants < 1,000 g, n=6) was 1.1 (1.0–1.1) h, the “CLss/wt, median (range)” value ([1]; 10 mg/kg/day, IV, day 4, infants < 1,000 g, n=6) was 0.6 (0.4–0.8) ml/min/kg and the “CLss, median (range)” value ([1]; 10 mg/kg/day, IV, day 4, infants < 1,000 g, n=6, dose/AUC0–24) was 0.4 (0.2–0.5) ml/min. The AUC(0-t) ([1]; human, plasma, iv, 7 mg/kg/day, AUC0–24, mean (SD), 7 mg/kg/day, 1-h IV infusion, day 4, infants ≥ 1,000 g, n=6, plasma, SD) was 308 µg·h/mL, the AUC(0-t) ([1]; human, plasma, iv, 7 mg/kg/day, AUC0–24, median (range), 7 mg/kg/day, 1-h IV infusion, day 4, infants ≥ 1,000 g, n=6, plasma) was 258 µg·h/mL and the clearance ([1]; human, plasma, iv, 7 mg/kg/day, CLss, mean (SD), 7 mg/kg/day, IV, day 4, infants ≥ 1,000 g, n=6, dose/AUC0–24, SD) was 0.9 mL/min. For the same compound, the clearance ([1]; human, plasma, iv, 7 mg/kg/day, CLss, median (range), 7 mg/kg/day, IV, day 4, infants ≥ 1,000 g, n=6, dose/AUC0–24) was 0.7 mL/min, the clearance ([1]; human, plasma, iv, 7 mg/kg/day, CLss/wt, mean (SD), 7 mg/kg/day, IV, day 4, infants ≥ 1,000 g, n=6, SD) was 0.4 mL/min/kg and the clearance ([1]; human, plasma, iv, 7 mg/kg/day, CLss/wt, median (range), 7 mg/kg/day, IV, day 4, infants ≥ 1,000 g, n=6) was 0.45 mL/min/kg. It also gave a Vd ([1]; human, plasma, iv, 7 mg/kg/day, mean (SD), 7 mg/kg/day, IV, day 4, infants ≥ 1,000 g, n=6, SD) of 0.391 L/kg, a Vd ([1]; human, plasma, iv, 7 mg/kg/day, median (range), 7 mg/kg/day, IV, day 4, infants ≥ 1,000 g, n=6) of 0.341 L/kg and an AUC(0-t) ([1]; human, plasma, iv, 10 mg/kg/day, AUC0–24, median (range), 10 mg/kg/day, 1-h IV infusion, day 4, infants < 1,000 g, n=6, plasma) of 291 µg·h/mL. It also gave a clearance ([1]; human, plasma, iv, 10 mg/kg/day, CLss, mean (SD), 10 mg/kg/day, IV, day 4, infants < 1,000 g, n=6, dose/AUC0–24, SD) of 0.4 mL/min, a clearance ([1]; human, plasma, iv, 10 mg/kg/day, CLss/wt, mean (SD), 10 mg/kg/day, IV, day 4, infants < 1,000 g, n=6, SD) of 0.6 mL/min/kg and a clearance ([1]; human, plasma, iv, 10 mg/kg/day, CLss/wt, median (range), 10 mg/kg/day, IV, day 4, infants < 1,000 g, n=6) of 0.57 mL/min/kg. It also gave a Vd ([1]; human, plasma, iv, 10 mg/kg/day, mean (SD), 10 mg/kg/day, IV, day 4, infants < 1,000 g, n=6, SD) of 0.51 L/kg, a Vd ([1]; human, plasma, iv, 10 mg/kg/day, median (range), 10 mg/kg/day, IV, day 4, infants < 1,000 g, n=6) of 0.543 L/kg and an AUC(0-t) ([1]; human, plasma, iv, AUC0–24, mean (SD), overall (7 and 10 mg/kg/day groups), day 4, n=12, plasma, SD) of 308 µg·h/mL. The AUC(0-t) ([1]; human, plasma, iv, AUC0–24, median (range), overall (7 and 10 mg/kg/day groups), day 4, n=12, plasma) was 275 µg·h/mL, the clearance ([1]; human, plasma, iv, CLss/wt, mean (SD), overall (7 and 10 mg/kg/day groups), day 4, n=12, SD) was 0.5 mL/min/kg and the Tmax ([1]; human, plasma, iv, Tmax, mean (SD), overall (7 and 10 mg/kg/day groups), day 4, n=12, SD) was 1.2 h. For the same compound, the Vd ([1]; human, plasma, iv, mean (SD), overall (7 and 10 mg/kg/day groups), day 4, n=12, SD) was 0.45 L/kg, the Vd ([1]; human, plasma, iv, median (range), overall (7 and 10 mg/kg/day groups), day 4, n=12) was 0.503 L/kg and the “CLss/wt, median (range)” value [1, 6] was 0.5 (0.2–0.8) ml/min/kg. The “Tmax, median (range)” value [1, 6] was 1.1 (1.0–2.1) h, the “Allergic or histamine-like reactions, infusion-related toxicity, nephrotoxicity or hepatotoxicity” value ([2]; 7 and 10 mg/kg/day) was “no instances” and the “Changes in AST and ALT from baseline to post-treatment” value ([2]; 7 and 10 mg/kg/day) was “minimal”. The “Renal toxicity / changes in hematology parameters” value ([2]; 7 and 10 mg/kg/day) was “no evidence of renal toxicity or significant changes in hematology parameters”, the “Infants with AEs irrespective of causality” value ([2]; 7 and 10 mg/kg/day IV, ≥ 4 days, 12/13 infants) was 92.3% and the “Deaths / discontinuations because of an AE” value ([2]; 7 and 10 mg/kg/day, 13 infants) was “No deaths occurred in this study and no patients withdrew prematurely from the study because of an AE; also recorded: No deaths or discontinuations from treatment occurred”. The Tolerability ([2]; doses of up to 10 mg/kg/day IV, ≥ 4 days, young infants) was “well tolerated”, the “Infants with serious AEs” value ([2]; four infants of 13, two in each treatment group) was 30.8% and the Micafungin clearance rate [3] was 0.65 mL/min/kg. The “Average AUC” value ([4]; 150-mg dose) was 166.7 µg·h/mL, the “AUC values well tolerated” value [4] was less than 600 µg·h/mL and the “Micafungin clearance in children 2–8 years relative to children ≥ 9 years of age” value [5] was 1.5–2.0 times higher.
